# Only some compounds are listed: those with a hit (about 12% of all), similar ones and a draw of the others.
# Lmaj promast: Leishmania major promastigote growth inhibition | Leishmania major promastigotes, resazurin fluorescence viability | inhibition, % at 10 µM | hit rate 9% among 200,000; in the data active = inhibition above about 50%;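 note: promastigotes grown with compound for 44 hours at 28 °C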
# RAM inhibit: yeast RAM network inhibition. inhibition, % at 50 µM. S. cerevisiae dse1pr::URA3 reporter, 5-FOA growth OD615, 2 d; analog-sensitive cbk1-as2 kinase mutant strain. hit rate 1.8% among 190,000;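 active = inhibition above a set limit, 3 SD over mean compound inhibition, cut at about 8.4% in these data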;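 note: 0% = DMSO-only wells with no growth and 100% = 10 µM 1-NA-PP1 full growth; inhibition rescues growth on 5-FOA so higher OD means more RAM inhibition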
# ABCB1 block: human ABCB1 inhibition, ABCG2 as counter-screen; hit rate 0.067% among 190,000; CCRF-Adr cells, JC-1 efflux, flow cytometry; P08183; AID 1326; inhibition, % at 6.6 µM; in the data active = inhibition above about 40%;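 note: 0% = vehicle and 100% = reference inhibitor; higher value means more JC-1 retained so stronger ABCB1 efflux block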
# Target sequence (P08183 whole entry, looked up): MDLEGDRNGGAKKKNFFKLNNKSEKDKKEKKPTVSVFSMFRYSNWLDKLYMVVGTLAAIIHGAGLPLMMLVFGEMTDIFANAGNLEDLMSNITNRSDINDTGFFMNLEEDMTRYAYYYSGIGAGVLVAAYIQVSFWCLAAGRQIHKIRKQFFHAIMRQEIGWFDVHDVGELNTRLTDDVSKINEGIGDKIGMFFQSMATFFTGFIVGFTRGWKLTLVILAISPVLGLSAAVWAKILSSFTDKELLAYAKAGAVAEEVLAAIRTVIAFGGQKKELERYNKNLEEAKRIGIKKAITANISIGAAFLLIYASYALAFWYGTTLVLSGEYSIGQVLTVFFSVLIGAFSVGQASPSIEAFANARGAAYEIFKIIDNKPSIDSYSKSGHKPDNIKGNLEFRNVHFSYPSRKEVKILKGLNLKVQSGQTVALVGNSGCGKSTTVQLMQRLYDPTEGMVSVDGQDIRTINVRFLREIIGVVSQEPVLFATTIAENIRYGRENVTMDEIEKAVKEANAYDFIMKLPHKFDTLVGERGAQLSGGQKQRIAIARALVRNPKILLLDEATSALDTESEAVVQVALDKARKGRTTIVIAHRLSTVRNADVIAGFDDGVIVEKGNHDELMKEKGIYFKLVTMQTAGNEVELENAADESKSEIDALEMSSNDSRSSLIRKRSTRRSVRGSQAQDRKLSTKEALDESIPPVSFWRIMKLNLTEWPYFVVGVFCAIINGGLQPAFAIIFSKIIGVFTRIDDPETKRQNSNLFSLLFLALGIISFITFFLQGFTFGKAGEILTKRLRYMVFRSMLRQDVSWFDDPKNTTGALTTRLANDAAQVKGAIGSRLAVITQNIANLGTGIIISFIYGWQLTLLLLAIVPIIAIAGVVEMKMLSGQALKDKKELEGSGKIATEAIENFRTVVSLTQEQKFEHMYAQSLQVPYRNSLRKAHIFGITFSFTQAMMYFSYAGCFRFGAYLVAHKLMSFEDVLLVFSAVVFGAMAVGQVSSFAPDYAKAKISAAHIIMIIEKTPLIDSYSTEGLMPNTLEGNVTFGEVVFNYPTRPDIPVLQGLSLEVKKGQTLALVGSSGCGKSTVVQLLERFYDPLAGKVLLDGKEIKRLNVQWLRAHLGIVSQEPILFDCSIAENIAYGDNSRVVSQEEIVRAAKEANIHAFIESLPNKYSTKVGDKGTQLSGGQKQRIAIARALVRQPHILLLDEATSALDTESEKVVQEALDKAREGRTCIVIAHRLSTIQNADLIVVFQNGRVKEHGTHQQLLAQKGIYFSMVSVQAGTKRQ
# ABCG2 inh: human ABCG2 inhibition, ABCB1 as counter-screen; Q9UNQ0; IgMXP3 cells, JC-1 efflux, flow cytometry; inhibition, % at 6.6 µM; hit rate 0.1% among 190,000; AID 1325;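 active = inhibition above 80%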;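 note: 0% = DMSO and 100% = nicardipine control wells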
#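 Assay system – ABCG2 IgMXP3 and barcoded ABCB1 CCRF-Adr cell mix · Input – 3 million cells/mL in well · Reagent – JC-1 fluorescent substrate · Compound – single test compound dose, 6.6 µM final · Timing – 10 min exposure at 25 °C with rotation, no wash · Detection – flow cytometry of retained JC-1 fluorescence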
# WT yeast gro inh: growth inhibition of WT yeast, mitochondrial fusion screen | mitochondrial fusion phenotypic screen, WT strain | inhibition, % at 10 µM | hit rate 2.1% among 190,000 | AID 1362; in the data active = inhibition above about 58%; tested in S. cerevisiae
# Starred values were filed as active, the others as inactive.
SMILES,Lmaj promast,RAM inhibit,ABCB1 block,ABCG2 inh,WT yeast gro inh
Cc1ccc(S(=O)(=O)CCC(=O)OCC(=O)Nc2cc(C)on2)cc1,2,1,1,1,11
CC(C)N1CCc2c(sc(NC(=O)c3ccc(S(=O)(=O)N4CCOCC4)cc3)c2C#N)C1,-7,2,-1,-3,1
COc1cccc(/C=N/NC(=O)C(C)n2nc(C)c([N+](=O)[O-])c2C)c1O (configuration not stated),94*,0,1,16,32
CCC(Oc1cc(Cl)ccc1Cl)C(=O)NNC(=O)CCC(=O)O (configuration not stated),-3,0,4,9,-11
CCOC(=O)c1sc(NC(=O)c2cccs2)cc1C,-4,5,0,11,22
CCOc1c(OC(C)=O)ccc(/C=C/c2ccc3cccc(OC(C)=O)c3n2)c1[N+](=O)[O-],32,2,0,-1,65*
O=C(NC(=S)Nc1cccc2cnccc12)c1ccccc1,-5,2,1,5,-3
CCCCCn1c(CN2CCN(c3cc(Cl)ccc3C)CC2)nc2c1c(=O)[nH]c(=O)n2C,35,1,1,0,65*
CCOc1ccc(C(=O)NCCN2CCOCC2)cc1,-5,1,0,1,-4
CCCCOC(=O)c1ccc(NC(=O)c2cnccn2)cc1,-7,2,3,49,3
O=C(Nc1ccon1)C12CC3CC(C1)CC(n1cnc([N+](=O)[O-])n1)(C3)C2,62*,0,1,6,-6
Cc1cc(C)c(OCCCCCNCCO)c(C)c1,90*,2,1,3,-1
CC1CN(c2nc3ccccc3nc2C(C#N)C(=O)OC2CCCCC2)CC(C)O1 (configuration not stated),64*,5,-1,-5,60*
COc1ccccc1NS(=O)(=O)c1ccc(N/N=C/c2ccccc2OCC(=O)O)c([N+](=O)[O-])c1,-1,3,-2,-4,-4
CC1CN(C2CCN(C(=O)c3cccc(Cl)c3)CC2)CC(C)O1 (configuration not stated),91*,1,0,0,5
O=c1c2ccccc2nc2n1C(CSCc1ccc(Cl)cc1)CS2 (configuration not stated),59*,1,2,6,-4
Cc1onc(-c2ccccc2Cl)c1C(=O)N1CCN(c2ncccn2)CC1,-7,0,1,1,-3
O=C(CC1C(=O)NCCN1CC1CCCCC1)NCc1cccc(F)c1F (configuration not stated),-7,1,0,1,-2
CN(C(=O)n1cnc2ccccc21)c1ccccc1,-5,0,1,12,-31
COc1ccc(NC(=O)c2cc(-c3cc(C)ccc3O)n[nH]2)cc1Cl,-8,2,-1,-3,0
Cc1cccc(-n2cc(-c3ccccc3)c3c(NN4CCOCC4)ncnc32)c1,63*,-1,0,-1,36
CC1(C)C(=O)OC(C(=O)c2ccccc2)C2(CCCCC2)C1=O (configuration not stated),1,1,0,0,-16
C=CCc1ccc(OCCOCCN(C)C)c(OC)c1,38,0,1,0,6
CCC(=O)Nc1ccc(C(=O)OCc2ccc(Cl)c(Cl)c2)cc1,65*,4,1,12,16
O=C(NNC(=O)c1cccc(O)c1)Nc1ccc([N+](=O)[O-])cc1,-2,4,0,1,-6
SMILES,Lmaj promast,RAM inhibit,ABCB1 block,ABCG2 inh,WT yeast gro inh
COc1ccc(NS(=O)(=O)c2ccc3c(c2)Cc2ccccc2-3)cn1,-7,3,-1,3,60*
C=C1CCC2C(C)(C)[C@H](O)CC[C@@]2(C)[C@@H]1COc1cc(=O)oc2ccccc12 (some centres not stated),98*,3,1,4,46
CC(C)N1C(=O)S/C(=C/c2cccnc2)C1=O,71*,0,0,1,5
CN(Cc1ccon1)Cc1cn(Cc2ccccc2)nc1-c1ccc2c(c1)OCO2,8,0,2,1,26
O=C(CCN1CCN(c2ccccc2F)CC1)c1ccc(Br)cc1,83*,-1,1,5,-10
O=C(Nc1nc2ccccc2s1)c1ccccc1,22,1,0,2,26
Cc1cccc(C(=O)Nc2nc(C)c(C(=O)Nc3ccc4c(c3)CCC4)s2)c1,7,8.6*,-1,-1,11
CCC(=O)NC(c1ccco1)c1cc(Cl)c2cccnc2c1O (configuration not stated),15,4,0,1,-24
Fc1ccc(OCCCCCN2CCCC2)cc1,87*,0,-1,7,1
Cn1c(C(=O)NCCN2CCOCC2)cc2sccc21,6,0,0,11,-4
CCOc1ccc(S(=O)(=O)Nc2ccccc2C(=O)Nc2ccccc2N2CCOCC2)cc1,19,8.8*,0,1,33
CC(C)(C)c1ccccc1OCCCCN1CCCC1,99*,0,1,4,5
Cc1cc([N+](=O)[O-])nn1CCCC(=O)NC(C)c1ccccc1 (configuration not stated),51*,2,1,8,-5
O=C(Nc1cccc(C(F)(F)F)c1)N(Cc1ccc(Cl)cc1)CC(O)C(F)(F)F (configuration not stated),96*,0,0,0,84*
COc1ccc(C(=O)Nc2ccc(S(=O)(=O)N3CCc4ccccc43)cc2)cc1,54*,5,0,0,13
c1coc(-c2nc3nc4ccccc4nc3n2-c2ccc3c(c2)OCCO3)c1,84*,1,0,0,10
CC(/C=N/NC(=O)Cn1cnc2c1c(=O)n(C)c(=O)n2C)=C\c1ccccc1,4,3,1,5,3
O=C(OCC(=O)N1CCN(C(=O)c2ccco2)CC1)c1cn(-c2ccccc2)nc1-c1ccccc1,3,4,5,45,80*
Clc1cccc(C[n+]2cc(-c3ccccc3)n3c2CCC3)c1,99*,1,-1,-5,-14
COc1ccccc1OCC(=O)Nc1sc2c(c1C(=O)NCC1CCCO1)CCC2 (configuration not stated),15,2,3,10,6
Cc1c(Cl)cccc1NC(=O)CN1CCN(CCN=CC2=C(O)CC(c3ccccc3)CC2=O)CC1 (configuration not stated),-15,0,2,3,-14

# Compound activity: PubChem, several laboratories
